The source of these data is ChEMBL document CHEMBL1671834, “Novel 3-aryl indoles as progesterone receptor antagonists for uterine fibroids” (ACS Med Chem Lett, 2011).

The target of one assay is T1, Androgen receptor (Homo sapiens, UniProt P10275).
T1 sequence (P10275 whole entry): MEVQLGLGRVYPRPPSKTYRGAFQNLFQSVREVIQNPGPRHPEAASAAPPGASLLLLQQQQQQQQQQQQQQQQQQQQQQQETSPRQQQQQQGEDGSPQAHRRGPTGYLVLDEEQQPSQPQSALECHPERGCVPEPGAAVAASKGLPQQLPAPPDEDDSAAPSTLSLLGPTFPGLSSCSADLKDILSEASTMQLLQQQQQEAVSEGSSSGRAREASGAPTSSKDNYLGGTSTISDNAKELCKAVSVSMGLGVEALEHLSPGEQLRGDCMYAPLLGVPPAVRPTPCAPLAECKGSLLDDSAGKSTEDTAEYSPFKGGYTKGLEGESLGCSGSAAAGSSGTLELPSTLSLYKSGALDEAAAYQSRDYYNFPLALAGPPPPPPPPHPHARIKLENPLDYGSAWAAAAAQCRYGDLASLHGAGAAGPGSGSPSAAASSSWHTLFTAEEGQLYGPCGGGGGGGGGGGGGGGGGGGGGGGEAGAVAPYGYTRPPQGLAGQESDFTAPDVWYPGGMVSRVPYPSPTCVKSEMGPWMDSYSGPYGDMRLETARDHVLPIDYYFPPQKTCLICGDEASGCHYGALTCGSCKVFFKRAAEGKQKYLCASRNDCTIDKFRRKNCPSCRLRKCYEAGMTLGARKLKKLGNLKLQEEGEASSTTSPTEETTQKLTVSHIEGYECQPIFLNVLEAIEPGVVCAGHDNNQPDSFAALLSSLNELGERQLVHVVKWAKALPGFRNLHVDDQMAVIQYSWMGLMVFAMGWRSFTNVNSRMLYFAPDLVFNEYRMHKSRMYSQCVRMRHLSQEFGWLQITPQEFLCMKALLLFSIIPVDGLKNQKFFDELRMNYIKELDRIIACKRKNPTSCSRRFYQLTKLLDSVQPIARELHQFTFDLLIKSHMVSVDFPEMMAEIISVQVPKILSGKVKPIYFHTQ
Briefly: Displacement of [3H]methyltrienolone from human androgen receptor expressed in HEK293 cells. Format: cell-based. (In a radioligand displacement assay an active substance lowers the binding of a labelled ligand.)

Assay [1] concerns the target T2, Progesterone receptor (Homo sapiens, UniProt P06401).
T2 sequence (P06401 whole entry): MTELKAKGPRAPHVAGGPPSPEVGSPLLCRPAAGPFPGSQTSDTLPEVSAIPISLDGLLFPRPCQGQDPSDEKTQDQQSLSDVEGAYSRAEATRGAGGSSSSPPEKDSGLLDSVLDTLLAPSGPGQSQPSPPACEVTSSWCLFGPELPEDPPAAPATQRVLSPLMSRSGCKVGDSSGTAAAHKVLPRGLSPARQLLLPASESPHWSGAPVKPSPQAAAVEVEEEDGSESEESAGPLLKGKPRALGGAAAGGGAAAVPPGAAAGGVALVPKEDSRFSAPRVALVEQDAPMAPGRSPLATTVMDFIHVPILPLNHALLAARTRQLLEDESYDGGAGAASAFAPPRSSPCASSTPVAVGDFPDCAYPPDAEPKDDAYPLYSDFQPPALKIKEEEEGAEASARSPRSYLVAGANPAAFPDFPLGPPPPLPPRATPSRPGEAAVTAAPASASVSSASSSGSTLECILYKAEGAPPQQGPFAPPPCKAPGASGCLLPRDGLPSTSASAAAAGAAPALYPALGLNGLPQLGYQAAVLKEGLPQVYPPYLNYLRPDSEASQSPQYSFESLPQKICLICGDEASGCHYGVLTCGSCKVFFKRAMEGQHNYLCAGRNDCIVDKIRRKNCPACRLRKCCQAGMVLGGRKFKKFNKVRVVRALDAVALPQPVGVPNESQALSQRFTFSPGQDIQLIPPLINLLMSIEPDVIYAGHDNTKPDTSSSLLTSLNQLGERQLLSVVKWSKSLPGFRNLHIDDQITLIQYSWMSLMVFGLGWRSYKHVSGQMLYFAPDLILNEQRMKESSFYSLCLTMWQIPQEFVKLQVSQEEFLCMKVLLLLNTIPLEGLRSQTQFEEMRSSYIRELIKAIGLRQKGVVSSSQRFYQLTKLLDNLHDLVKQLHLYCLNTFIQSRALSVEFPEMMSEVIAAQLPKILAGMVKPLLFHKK
The assay is described as follows: Antagonist activity at human progesterone receptor expressed in HEK293 cells assessed as inhibition of […]-induced transcriptional activity by GRE-driven luciferase reporter gene assay. Type of assay: functional, cell-based. Put shortly:
(§1)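 Transcription assay in HEK293 cells cotransfected with full-length human receptor. Values are geometric means of at least duplicate determinations.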
For orientation: In a reporter assay the amount or activity of a reporter protein is the signal.

In assay [2] the target is T3, Progesterone receptor (Homo sapiens) (UniProt P06401).
T3 sequence (whole entry): T2 sequence (P06401 whole entry)
Briefly: Antagonist activity at human progesterone receptor expressed in HEK293 cells assessed as inhibition of […]-induced transcriptional activity by GRE-driven luciferase reporter gene assay relative to untreated control. The arrangement: concentration or dose not given beside the values. Format: functional, cell-based. The following applies: concentration not given here. Put shortly: as §1

The target of assay [3] is T2, Progesterone receptor. Briefly: Displacement of [3H]methyltrienolone from human progesterone receptor expressed in HEK293 cells. Format: cell-based. In short, it runs like this:
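Competitive binding to recombinant full-length human receptors against tritium-labelled standards. Values are geometric means of at least duplicate determinations.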

Molecules are shown by their SMILES. Some results are limits rather than exact numbers.

As a reminder, the Ki is the dissociation constant of the complex between target and ligand, obtained from inhibition or displacement. As a reminder, the IC50 is the point on the concentration scale where inhibition reaches its midpoint. As a reminder, the inhibition is the share of the control response that was lost under treatment. For `CC[C@@H](C)n1cc(-c2ccc(C#N)cc2)c2ccc(NS(C)(=O)=O)cc21`, the results for the inhibition constant Ki at Androgen receptor and on Progesterone receptor [3] were 2550 nM and 0.834 nM, respectively. Moreover, the IC50 at Progesterone receptor [1] amounted to 9.92 nM. For the same compound, the inhibition in assay [2] worked out at 96.2%.

As to `Cc1cc(-c2cn(C(C)C)c3cc(NS(C)(=O)=O)ccc23)ccc1C#N`, the Ki is 403 nM on Androgen receptor and 0.298 nM at Progesterone receptor [3]. Further, the 50% inhibitory concentration (IC50) at Progesterone receptor [1] came to 3.38 nM. Further, the inhibition in assay [2] is 95.8%.

With `CC(C)n1cc(-c2ccc(C#N)cc2)c2ccc(NS(C)(=O)=O)cc21`, the results for the inhibitory constant (Ki) at Androgen receptor and on Progesterone receptor [3] were above 3900 nM and 0.795 nM, respectively. Besides, the half-inhibitory concentration (IC50) on Progesterone receptor [1] is 6.81 nM. In addition, the inhibition in assay [2] worked out at 96.2%.

As for `COc1ccc(C(c2ccccc2)c2c[nH]c3ccccc23)cc1` (stereo not given), the Ki was 68.9 nM on Androgen receptor and 478 nM on Progesterone receptor [3]. In addition, on Progesterone receptor [1], the IC50 came to 3720 nM. The inhibition in assay [2] came to 86.5%.

As for `CCn1cc(-c2ccc(C#N)cc2)c2ccc(NS(C)(=O)=O)cc21`, the Ki on Androgen receptor is 2590 nM; on Progesterone receptor [3] it was 4.23 nM. Moreover, on Progesterone receptor [1], the IC50 turned out to be 12.6 nM. The inhibition in assay [2] is 97%.

Turning to `Cn1cc(-c2ccc(C#N)cc2)c2ccc(NS(C)(=O)=O)cc21`, the Ki at Androgen receptor was above 4020 nM; on Progesterone receptor [3], 28 nM. In addition, the IC50 at Progesterone receptor [1] worked out at 485 nM. The inhibition in assay [2] was 87.8%.

As to `CC(C)n1cc(-c2ccc(C#N)c(F)c2)c2ccc(NS(C)(=O)=O)cc21`, the figures for the Ki at Androgen receptor and on Progesterone receptor [3] were 648 nM and 0.214 nM, respectively. Moreover, the IC50 at Progesterone receptor [1] amounted to 2.29 nM. Further, the inhibition in assay [2] was 94.9%.

Consider `CC(c1ccc(F)cc1)(c1c[nH]c2c(NS(C)(=O)=O)cccc12)C1CC1` (stereo not given), for which the inhibition constant Ki at Androgen receptor was 220 nM; at Progesterone receptor [3] it was 454 nM. Also, the half-maximal inhibitory concentration (IC50) on Progesterone receptor [1] stood at 765 nM. The inhibition in assay [2] came out at 91.7%.

Regarding `CC[C@H](C)n1cc(-c2ccc(C#N)cc2)c2ccc(NS(C)(=O)=O)cc21`, the values for the Ki at Androgen receptor and on Progesterone receptor [3] were 1740 nM and 0.32 nM, respectively. Moreover, the IC50 at Progesterone receptor [1] is 3.89 nM. The inhibition in assay [2] was found to be 96.8%.

For `COc1cc(-c2cn(C(C)C)c3cc(NS(C)(=O)=O)ccc23)ccc1C#N`, the Ki on Androgen receptor amounted to 490 nM; at Progesterone receptor [3], 1.45 nM. Besides, on Progesterone receptor [1], the IC50 was determined as 7.28 nM. The inhibition in assay [2] amounted to 97.4%.
